According to article PMC8978309 (Materials Advances, 2022):

Legend:
[1] = Dissolution profile in FaSSGF; assay type: physicochemical; conditions: FaSSGF pH 1.60, 37 °C
Method in brief: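 Test compound stirred in 100 mL fasted-state simulated gastric fluid (HCl/NaCl, pH 1.60) at 37 °C and 150 rpm for 36 h. Dissolved drug quantified directly by UV absorbance at 208 nm (400–200 nm scan) against a reagent blank.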

[2] = Dissolution profile in PBS; assay type: physicochemical; conditions: PBS pH 7.40, 37 °C
Method in brief: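 Powdered test compound dissolved in 100 mL PBS (pH 7.40) at 37 °C with constant stirring at 150 rpm for 48 h. Release followed by UV absorbance at 208 nm (scan 400–200 nm) against a reagent blank.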

[3] = test system: normal osteoblast-like hFOB 1.19 cell line; assay: AlamarBlue cytotoxicity assay, hFOB 1.19; assay type: cell-based, human; conditions: for IC50: Homo sapiens
Method in brief: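 hFOB 1.19 osteoblast-like cells grown in 1:1 DMEM:F-12 with 0.3 mg mL−1 G418 and 10% FBS at 34 °C, 5% CO2. Seeded at 2.5 × 10^5 cell per mL, then preincubated 24 h at 34 °C. Exposed 24, 48 or 72 h to two-fold dilutions (0–200 μM), or to 1.9–15 μM. Read-out: 10% AlamarBlue, 4 h, fluorescence 560/590 nm, relative to medium control. IC50 by nonlinear regression; triplicates.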

Hydroxyapatite = assay type: binding; conditions: PBS pH 7.40, 37 °C
Method in brief: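 20 mg synthetic hydroxyapatite incubated with 3 mL test compound in PBS (0.5 mg mL−1) at 37 °C for 0–11 d. Controls were compound alone and HA alone in PBS. Supernatant collected daily and centrifuged (1500 rpm, 8 min). Bound fraction derived from the fall in supernatant absorbance at 208 nm. Experimental groups done in duplicate.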

[4] = cited from earlier work
[5] = AlamarBlue cytotoxicity assay, MDA-MB-231; assay type: cell-based, human; conditions: human, MDA-MB-231 cells
Method in brief: (§1)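 MDA-MB-231 cells grown in DMEM with 1% Pen-Strep and 10% FBS at 37 °C, 5% CO2. Seeded at 2.5 × 10^5 cell per mL, then preincubated 24 h. […] Read-out: 10% AlamarBlue in PBS, 4 h, fluorescence ex 560/em 590 nm, normalised to medium control (100%). IC50 by nonlinear regression; triplicates, mean, SD, %CV.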

[6] = test system: human breast cancer MDA-MB-231 cell line; assay: AlamarBlue cytotoxicity assay, MDA-MB-231; assay type: cell-based; conditions: for IC50: Homo sapiens; for relative cell live (%RCL): MDA-MB-231, 15 μM
Method in brief: as §1

Compound: O=P(O)(O)C(O)(Cn1ccnc1)P(=O)(O)O [ZOLE, zoledronate]
- time to reach maximum dissolution / equilibrium solubility [1]: 3 h
- time to reach maximum dissolution / equilibrium solubility [2]: 30 min
- dissolution (ZOLE content released, maximum reached) ([2]; 150 rpm): 100%
- IC50 ([3]; 24 h): > 200 µM
- IC50 ([3]; 48 h): 86 ± 3 µM
- IC50 ([3]; 72 h): 49 ± 4 µM
- cell death (cell viability result in words) ([3]; hFOB 1.19, 3.8–15 μM, after 24, 48, and 72 h): no significant cell death
- time to reach maximum binding to HA (Hydroxyapatite): 8 days
- maximum binding to HA (Hydroxyapatite; 0–11 d): 82%
- binding to HA (Hydroxyapatite; in 1 d): 15%
- bioavailability [4]: < 1%
- maximum plasma concentration [4]: 1 µM
- viability at 1.9 µM [5]: ~100%
- IC50 ([6]; MDA-MB-231, 24 h): > 200 µM
- IC50 ([6]; MDA-MB-231, 48 h): > 200 µM
- IC50 ([6]; MDA-MB-231, 72 h): 35 ± 4 µM
- %RCL ([6]; MDA-MB-231, 3.8 μM, time not stated (Fig. 9b)): ~100%
- relative cell live (%RCL) ([6]; 48 h): 80 ± 2%
- relative cell live (%RCL) ([6]; 72 h): 58 ± 2%
